# Reference: publication PMC2746395 (Journal of medicinal chemistry, 2009)
# Entries after “also recorded” stand apart in the source; their conditions may differ.
# Legend:
# NET [1] = settings: rats, 60 min post injection; cited from earlier work
# NET [2] = settings: cited from earlier work
# NET [3] = target: T1, NET (Macaca mulatta, UniProt Q9MYW8); assay: MicroPET imaging in anesthetized rhesus monkeys; format: in vivo, rhesus monkey; settings: for Peak ratio of uptake cerebellum to caudate / Peak ratio of uptake midbrain to caudate / Peak ratio of uptake thalamus to caudate: time not stated; for time of peak uptake in all regions of interest: followed by fast washout
# T1 sequence (Q9MYW8 1-617): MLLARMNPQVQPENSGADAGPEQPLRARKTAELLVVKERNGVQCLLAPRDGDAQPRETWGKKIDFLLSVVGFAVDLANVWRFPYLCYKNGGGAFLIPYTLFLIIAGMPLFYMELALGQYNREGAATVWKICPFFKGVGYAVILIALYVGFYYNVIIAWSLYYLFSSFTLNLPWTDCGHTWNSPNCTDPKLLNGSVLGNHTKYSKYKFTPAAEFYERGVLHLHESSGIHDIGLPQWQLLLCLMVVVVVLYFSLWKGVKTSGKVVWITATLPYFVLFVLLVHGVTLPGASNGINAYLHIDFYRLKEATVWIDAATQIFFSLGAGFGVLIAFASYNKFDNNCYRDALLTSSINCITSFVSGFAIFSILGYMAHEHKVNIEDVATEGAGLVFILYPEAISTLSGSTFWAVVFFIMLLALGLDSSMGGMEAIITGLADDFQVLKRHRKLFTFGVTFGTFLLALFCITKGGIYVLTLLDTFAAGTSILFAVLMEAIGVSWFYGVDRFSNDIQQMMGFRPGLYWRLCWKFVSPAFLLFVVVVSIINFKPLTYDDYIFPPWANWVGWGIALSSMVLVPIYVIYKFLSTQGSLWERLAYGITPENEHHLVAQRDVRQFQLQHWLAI
# NET [4] = target: T1, NET; assay: PET imaging in awake rhesus monkeys; format: in vivo, rhesus monkey; settings: for effect of isoflurane anesthesia / awake state on binding kinetics: awake vs anesthetized monkeys
# human NET (hNET) = human NET (hNET) (Homo sapiens, UniProt P23975); assay: In vitro competition binding vs [3H]nisoxetine in transfected HEK-293 cells
# Sequence of human NET (hNET) (P23975 whole entry): as the sequence (Q9MYW8 1-617) above, with S15N, A19T, V246I, I410V, I427V, G452S, V606I counted along it
# NET [5] = settings: cynomolgus monkeys and human; cited from earlier work
# [6] = Lipophilicity measurement; format: physicochemical; settings: relative to 1
# How it was run: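 Radiolabeled test compound (~5–10 µCi) was added to 2 mL 1-octanol plus 2 mL 0.02 M sodium phosphate buffer (pH 7.4), vortexed 10 min at room temperature, then centrifuged 5 min. A 0.5 mL sample of each layer was gamma-counted and decay corrected. log P7.4 = log(octanol counts/buffer counts) per replicate; three replicates averaged.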
# human SERT (hSERT) = human SERT (hSERT) (Homo sapiens, UniProt P31645); assay: In vitro competition binding vs [3H]citalopram in transfected HEK-293 cells; settings: Ki ratio relative to 1
# Sequence of human SERT (hSERT) (P31645 whole entry): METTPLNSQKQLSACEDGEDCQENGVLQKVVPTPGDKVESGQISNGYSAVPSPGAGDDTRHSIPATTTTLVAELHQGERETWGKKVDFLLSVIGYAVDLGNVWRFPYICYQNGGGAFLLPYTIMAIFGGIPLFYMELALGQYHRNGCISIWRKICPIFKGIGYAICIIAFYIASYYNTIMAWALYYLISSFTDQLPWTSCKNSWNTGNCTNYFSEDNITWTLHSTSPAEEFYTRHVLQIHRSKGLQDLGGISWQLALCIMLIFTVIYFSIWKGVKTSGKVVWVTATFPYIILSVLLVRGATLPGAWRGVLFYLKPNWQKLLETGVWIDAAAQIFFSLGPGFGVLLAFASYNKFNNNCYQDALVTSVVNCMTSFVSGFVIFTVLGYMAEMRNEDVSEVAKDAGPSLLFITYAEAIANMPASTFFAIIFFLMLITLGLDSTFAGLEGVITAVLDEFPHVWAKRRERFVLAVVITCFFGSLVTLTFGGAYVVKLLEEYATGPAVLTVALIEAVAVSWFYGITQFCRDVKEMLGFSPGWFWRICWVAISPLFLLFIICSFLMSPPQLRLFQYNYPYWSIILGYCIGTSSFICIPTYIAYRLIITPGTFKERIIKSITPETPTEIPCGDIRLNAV
# [7] = after injection, baseline, anesthetized
# [8] = postinjection, baseline, anesthetized
structure (smiles),measurement,setting,value
"[11CH3]Oc1ccccc1O[C@@H](c1ccccc1)[C@@H]1CNCCO1 [(S,S)-[^11C]MeNER]",hypothalamus-to-striatum uptake ratio,NET [1],2.5
same,ratios of uptake in NET-rich brain regions to striatum,NET [2]; 90 min postinjection,1.4–1.6
same,thalamus-to-striatum uptake ratios,NET [2]; cynomolgus monkeys and baboons,1.4–1.6
[18F]CCOc1ccccc1OC(c1ccccc1)C1CNCCO1 (centres unmarked) [[^18F]2],Peak ratio of uptake cerebellum to caudate,"NET [3]; baseline, anesthetized",1.05
same,Peak ratio of uptake midbrain to caudate,"NET [3]; baseline, anesthetized",1.13
same,Peak ratio of uptake thalamus to caudate,"NET [3]; baseline, anesthetized",1.13
same,time of peak uptake in all regions of interest,"NET [3]; baseline, anesthetized",15 min
[11CH3]c1ccccc1S[C@@H](c1ccccc1)[C@@H]1CNCCO1 [[^11C]4],effect of isoflurane anesthesia / awake state on binding kinetics,NET [4],markedly decreased; also recorded: greatly decreased
same,displacement of radioactivity in the caudate in chase study with SERT ligand,"NET [3]; (R,S)-citalopram HBr 1.5 mg/kg 40 min after injection",no displacement
same,time of peak uptake of radioactivity in thalamus and midbrain,NET [3]; [7],27.5 to 45 min
same,"washout T1/2, thalamus and midbrain","NET [3]; baseline, anesthetized",~ 160 min
"COc1ccccc1O[C@@H](c1ccccc1)[C@@H]1CNCCO1 [(S,S)-MeNER, reference compound]",NET selectivity DAT/NET,human NET (hNET); ratio of Ki values,>2000
"[2H]C([2H])([18F])Oc1ccccc1O[C@@H](c1ccccc1)[C@H]1CNCCO1 [(S,S)-[^18F]FMeNER-D2]",thalamus-to-striatum binding ratio,NET [5],~ 1.5
[11CH3]c1ccccc1O[C@@H](c1ccccc1)[C@@H]1CNCCO1 [[^11C]1],effect of isoflurane anesthesia / awake state on binding kinetics,NET [4],not significantly altered
same,time of peak uptake,NET [4]; both awake and anesthetized monkey studies,17.5 to 35 min
same,highest ratios of uptake in NET-rich regions to that in caudate,"NET [3]; 45 min, anesthetized",1.30–1.45
same,Ratio of uptake pons to caudate (peak),"NET [3]; 45 min, baseline, anesthetized",1.40
same,time of peak uptake of radioactivity in thalamus and pons,NET [3]; [7],15.5 to 27.5 min
same,time to specific binding peak equilibrium (quasi-equilibrium),"NET [3]; after injection, both anesthetized and awake states",less than 1 h
same,"half-time for clearance from peak uptake (T1/2), thalamus and pons","NET [3]; baseline, anesthetized",~ 105 min
same,time of peak uptake in caudate,NET [3]; [8],18 to 35 min
same,time of peak uptake in midbrain and cerebellum,NET [3]; [8],9.5 to 18.5 min
"Cc1ccccc1S[C@@H](c1ccccc1)[C@@H]1CNCCO1 [compound 4, (2S,3S)-2-[α-(2-Methylphenylthio)phenylmethyl]morpholine]",increase of log P7.4 on substitution of oxygen by sulfur,[6],0.43
same,times more potent than 1 for the NET,human NET (hNET); Ki ratio relative to 1,3.4 times
same,times more potent than 1 for the SERT,human SERT (hSERT),6.5 times
[18F]CCCOc1ccccc1OC(c1ccccc1)C1CNCCO1 (centres unmarked) [[^18F]3],Peak ratio of uptake cerebellum to caudate,"NET [3]; baseline, anesthetized",0.95
same,Peak ratio of uptake midbrain to caudate,"NET [3]; baseline, anesthetized",1.18
same,Peak ratio of uptake thalamus to caudate,"NET [3]; baseline, anesthetized",1.18
same,time of peak uptake in all regions of interest,"NET [3]; baseline, anesthetized",15 min
